The list is not random: actives were taken first. Their share in the collection is about 2.5%.
NR2E3 ag-1 = agonists of human NR2E3 nuclear receptor; Q9Y5X4; CHO-S Gal4-NCOR/VP16-NR2E3 two-hybrid, luciferase; inhibition of corepressor binding, % at 3.98 µM; hit rate 0.35% among 360,000;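 active = inhibition above the mean of all tested compounds plus 3 SD, cut at about 70% in these data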;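 also: higher means lower luciferase signal from less NR2E3 corepressor binding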
Target sequence (Q9Y5X4 whole entry, looked up, the tested form may be a part): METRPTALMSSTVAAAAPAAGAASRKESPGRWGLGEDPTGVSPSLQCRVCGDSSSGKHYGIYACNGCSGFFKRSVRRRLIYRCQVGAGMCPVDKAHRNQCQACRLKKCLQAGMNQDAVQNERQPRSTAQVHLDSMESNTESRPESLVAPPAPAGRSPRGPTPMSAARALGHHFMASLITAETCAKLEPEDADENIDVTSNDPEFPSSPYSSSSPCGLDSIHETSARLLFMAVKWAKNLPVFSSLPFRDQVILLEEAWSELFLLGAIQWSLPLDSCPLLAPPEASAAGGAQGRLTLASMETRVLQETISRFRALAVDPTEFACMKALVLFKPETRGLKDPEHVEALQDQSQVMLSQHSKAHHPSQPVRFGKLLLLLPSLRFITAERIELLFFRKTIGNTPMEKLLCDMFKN
KLK7 zymogen act = proKLK7 (human) activation, primary screen; P49862; purified proKLK7, EDANS-DABCYL substrate fluorescence; 100% is mature enzyme control, 0% vehicle; activation, % at 7 µM; hit rate 0.9% among 370,000;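 active = activation above the mean of all tested compounds plus 3 SD, computed per campaign excluding outliers beyond control limits, cut at about 13% in these data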
Target sequence (P49862 whole entry, looked up): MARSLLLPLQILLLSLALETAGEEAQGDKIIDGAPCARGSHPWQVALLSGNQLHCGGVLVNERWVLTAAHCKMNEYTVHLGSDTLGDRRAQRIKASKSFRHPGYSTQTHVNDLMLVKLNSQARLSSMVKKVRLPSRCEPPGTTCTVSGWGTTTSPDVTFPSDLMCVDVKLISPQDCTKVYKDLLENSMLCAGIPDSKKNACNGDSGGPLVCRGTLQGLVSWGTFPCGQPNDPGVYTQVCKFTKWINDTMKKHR
GASC-1 inh = blocks human GASC-1 demethylase activity | GST-JMJD2C(1-420) H3K9me3 demethylation, DELFIA europium | inhibition, % at 2.35 µM | hit rate 0.069% among 330,000 | AID 2099;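 active = more than half of a compound's replicate wells show inhibition beyond 50%, single wells judged on their own value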;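 also: signal counts dimethyl H3K9 product captured on neutravidin plate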
ADAM10 inh = ADAM10 inhibition, QFRET primary screen; hit rate 0.62% among 370,000; inhibition, % at 7 µM; O14672; recombinant ADAM10, EDANS/DABCYL FRET peptide cleavage, 3 h;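 active = inhibition above a per-campaign cutoff equal to the mean of compounds falling between control-based bounds plus 3 SD, cut at about 20% in these data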
NR2E3 ag-2 = agonists of human nuclear receptor NR2E3. inhibition of corepressor binding, % at 4.78 µM. hit rate 0.12% among 320,000. GST-NR2E3/biotin-RetCOR TR-FRET, 1536-well. Q9Y5X4;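 active = percent inhibition above the cutoff of mean plus 3 SD of all tested compounds, set per screening campaign, cut at about 20% in these data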
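System: GST-tagged NR2E3 plus biotinylated RetCOR corepressor; Amount: 1.35 nM GST-tagged NR2E3 final; Dosing: single nominal compound dose of 4.8 µM; Schedule: 5 h incubation at 4 °C; Technique: TR-FRET with europium anti-GST and streptavidin-D2, 340 nm excitation; Controls: biotin wells as high control, 0.6% DMSO wells as low control.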
ADAM17 inh = ADAM17 inhibition, QFRET primary screen; P78536; recombinant ADAM17, EDANS/DABCYL FRET peptide cleavage; inhibition, % at 6.95 µM; hit rate 0.83% among 370,000; AID 720648;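 active = inhibition above the mean of compounds lying between control limits plus 3 SD, set per campaign, cut at about 8.5% in these data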
ADAM10 confirm = confirmation of inhibitors of human ADAM10 | shares compounds with ADAM10 inh | ADAM10 QFRET peptide cleavage, EDANS fluorescence | inhibition, % at 6.95 µM | hit rate 1% among 2,100;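 active = inhibition above about 20% chosen separately for each screening run, limit read from the data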
ADAM17 ctr = counter-screen for ADAM10 exosite inhibitors: inhibitors of human ADAM17; shares compounds with ADAM10 inh; ADAM17 QFRET peptide cleavage, EDANS fluorescence; inhibition, % at 6.95 µM; hit rate 0.5% among 2,100;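 active = mean triplicate inhibition above the solvent-only control wells' mean plus 3 SD, cut at about 12% in these data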
ADAM10 counter = counter-screen for ADAM17 exosite inhibitors: inhibitors of human ADAM10. shares compounds with ADAM17 inh. recombinant ADAM10, EDANS/DABCYL FRET peptide cleavage, 3 h. inhibition, % at 6.95 µM. hit rate 47% among 2,900. AID 743256;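 active = mean inhibition over the triplicate runs exceeds the activity threshold set in the earlier primary screen, cut at about 20% in these data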
ADAM17 confirm = human ADAM17 inhibition, confirmation | shares compounds with ADAM17 inh | recombinant ADAM17, EDANS/DABCYL QFRET peptide cleavage | inhibition, % at 6.95 µM | hit rate 65% among 2,900 | AID 743257;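 active = mean inhibition across replicates above the hit cutoff set in the primary screen, cut at about 8.5% in these data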
Hits are given with their value.

Results for CCNS(=O)(=O)c1ccc2nc(NC(=O)/C=C/c3cc(OC)c(OC)c(OC)c3)sc2c1 ?
NR2E3 ag-1: inactive; KLK7 zymogen act: inactive; GASC-1 inh: inactive; ADAM10 inh: inactive; NR2E3 ag-2: inactive; ADAM17 inh: inactive

How did O=C(CSc1nnc(-c2ccccc2)n1Cc1ccco1)Nc1ccc(OCc2ccccc2)cc1 do in these assays?
KLK7 zymogen act: inactive; ADAM10 inh: 37.0; ADAM17 inh: 10.0; ADAM10 confirm: inactive; ADAM17 ctr: inactive; ADAM10 counter: 21.4; ADAM17 confirm: 14.3

How did Cc1ccc(C(=O)Nc2nnc(NC(=S)Nc3ccccc3)s2)cc1 do in these assays?
NR2E3 ag-1: inactive; KLK7 zymogen act: inactive; GASC-1 inh: inactive; ADAM10 inh: 23.7; NR2E3 ag-2: inactive; ADAM17 inh: 9.2; ADAM10 confirm: inactive; ADAM17 ctr: inactive; ADAM10 counter: inactive; ADAM17 confirm: inactive

Results for CCC(C(=O)OCC(=O)Nc1ccc(F)cc1)c1ccccc1 (stereo not drawn) ?
NR2E3 ag-1: inactive; KLK7 zymogen act: inactive; GASC-1 inh: inactive; ADAM10 inh: inactive; NR2E3 ag-2: inactive; ADAM17 inh: inactive

How did COc1ccccc1NC(=O)C1=C(C)Nc2nc(-c3cccs3)nn2C1c1cccc(O)c1 (stereo not drawn) do in these assays?
NR2E3 ag-1: inactive; KLK7 zymogen act: inactive; GASC-1 inh: inactive; ADAM10 inh: inactive; NR2E3 ag-2: inactive; ADAM17 inh: inactive

Results for C=CCC[C@@H](Cc1ccc(F)cc1)C(=O)OC[C@@H]1CCCN1C(=O)[C@H](CC=C)CC(=O)N[C@H](CO)Cc1ccccc1 ?
NR2E3 ag-1: inactive; KLK7 zymogen act: inactive; ADAM10 inh: 27.5; ADAM17 inh: 9.4; ADAM10 confirm: inactive; ADAM17 ctr: inactive; ADAM10 counter: 28.1; ADAM17 confirm: 12.2

What do the screens show for `CCN(CC)c1ccc(NC(=O)/C=C\c2ccccc2Cl)cc1`?
NR2E3 ag-1: inactive; KLK7 zymogen act: inactive; GASC-1 inh: inactive; ADAM10 inh: 26.8; NR2E3 ag-2: inactive; ADAM17 inh: 14.3; ADAM10 confirm: inactive; ADAM17 ctr: inactive; ADAM10 counter: 37.7; ADAM17 confirm: 18.8

Results for O=c1cc(CN2CCN(c3ccccc3)CC2)nc2scc(-c3ccccc3)n12 ?
NR2E3 ag-1: inactive; KLK7 zymogen act: inactive; GASC-1 inh: inactive; ADAM10 inh: inactive; NR2E3 ag-2: inactive; ADAM17 inh: inactive

What do the screens show for `COc1ccc(C2C(C(=O)Nc3cccnc3)=C(C)Nc3nc(-c4cccs4)nn32)cc1` (stereo not drawn)?
NR2E3 ag-1: inactive; KLK7 zymogen act: inactive; GASC-1 inh: inactive; ADAM10 inh: inactive; NR2E3 ag-2: inactive; ADAM17 inh: inactive

Results for Fc1ccccc1-c1nc2ccccc2[nH]1 ?
NR2E3 ag-1: inactive; KLK7 zymogen act: inactive; GASC-1 inh: inactive; ADAM10 inh: inactive; NR2E3 ag-2: inactive; ADAM17 inh: inactive

What do the screens show for `O=C(CSc1nnc(NC2CC2)s1)c1ccc[nH]1`?
NR2E3 ag-1: inactive; KLK7 zymogen act: inactive; GASC-1 inh: inactive; ADAM10 inh: inactive; ADAM17 inh: inactive

Results for Cc1ccc(C(=O)OCc2ccc3c(c2)OCO3)cc1S(=O)(=O)N1CCCCC1 ?
NR2E3 ag-1: inactive; KLK7 zymogen act: inactive; GASC-1 inh: inactive; ADAM10 inh: 20.8; NR2E3 ag-2: inactive; ADAM17 inh: 13.0; ADAM10 confirm: inactive; ADAM17 ctr: inactive; ADAM10 counter: inactive; ADAM17 confirm: 9.4

What do the screens show for `CCC(C(=O)OCC(=O)Nc1ccc(SC(F)F)cc1)c1ccccc1` (stereo not drawn)?
NR2E3 ag-1: inactive; KLK7 zymogen act: inactive; GASC-1 inh: inactive; ADAM10 inh: 28.6; ADAM17 inh: 12.2; ADAM10 confirm: inactive; ADAM17 ctr: inactive; ADAM10 counter: 43.0; ADAM17 confirm: 23.4

Results for O=C(NCCCN1CCOCC1)c1cc(-c2ccc(F)cc2)nc2ccccc12 ?
NR2E3 ag-1: inactive; KLK7 zymogen act: inactive; GASC-1 inh: inactive; ADAM10 inh: inactive; NR2E3 ag-2: inactive; ADAM17 inh: inactive

What do the screens show for `CC(=O)O[C@@H]1CCC[C@@]2(C(=O)N(Cc3ccccc3)c3ccc(-c4c(C)noc4C)cc32)[C@H]1NC(=O)CCc1ccccc1`?
KLK7 zymogen act: inactive; ADAM10 inh: 23.2; ADAM17 inh: 10.3; ADAM10 confirm: inactive; ADAM17 ctr: inactive; ADAM10 counter: inactive; ADAM17 confirm: 10.6

How did CCOc1ccc(S(=O)(=O)N(CC(=O)Nc2cc(C)on2)Cc2ccccc2Cl)cc1 do in these assays?
NR2E3 ag-1: inactive; KLK7 zymogen act: inactive; GASC-1 inh: inactive; ADAM10 inh: 29.0; NR2E3 ag-2: inactive; ADAM17 inh: 15.9; ADAM10 confirm: inactive; ADAM17 ctr: inactive; ADAM10 counter: inactive; ADAM17 confirm: inactive

How did S=c1nc(-c2sccc2OCc2ccc(Cl)cc2Cl)[nH][nH]1 do in these assays?
NR2E3 ag-1: inactive; KLK7 zymogen act: inactive; GASC-1 inh: inactive; ADAM10 inh: 20.1; NR2E3 ag-2: inactive; ADAM17 inh: 11.3; ADAM10 confirm: inactive; ADAM17 ctr: inactive; ADAM10 counter: inactive; ADAM17 confirm: 13.2

What do the screens show for `CC(=O)N1CC(C)Sc2ccc(S(=O)(=O)NCc3ccc(F)cc3)cc21` (stereo not drawn)?
NR2E3 ag-1: inactive; KLK7 zymogen act: inactive; GASC-1 inh: inactive; ADAM10 inh: inactive; NR2E3 ag-2: inactive; ADAM17 inh: inactive

How did O=C(Nc1ccccc1)OC1CCC2CC1CCC2OC(=O)Nc1ccccc1 (stereo not drawn) do in these assays?
NR2E3 ag-1: inactive; KLK7 zymogen act: inactive; GASC-1 inh: inactive; ADAM10 inh: 23.6; NR2E3 ag-2: inactive; ADAM17 inh: 11.5; ADAM10 confirm: inactive; ADAM17 ctr: inactive; ADAM10 counter: 38.4; ADAM17 confirm: 18.4

What do the screens show for `COc1cc(-c2cc(C(=O)Nc3cc(S(=O)(=O)N4CCOCC4)ccc3O)c3ccccc3n2)cc(OC)c1OC`?
NR2E3 ag-1: inactive; KLK7 zymogen act: inactive; GASC-1 inh: inactive; ADAM10 inh: inactive; ADAM17 inh: inactive

Results for O=C(NCCc1c[nH]c2ccccc12)c1cnccn1 ?
NR2E3 ag-1: inactive; KLK7 zymogen act: inactive; GASC-1 inh: inactive; ADAM10 inh: inactive; NR2E3 ag-2: inactive; ADAM17 inh: inactive

From PubChem
